Sampled rows, rich in hits. Any-hit rate of the full collection: about 4.7%.
VIM-2 inh – blocks Pseudomonas aeruginosa VIM-2 metallo-beta-lactamase; purified VIM-2, nitrocefin hydrolysis, epi-absorbance fluorescence; 290,000 compounds, 0.89% hits; inhibition, % at 5.6 µM;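 active = inhibition above the mean of all tested compounds plus 3 SD, cutoff set per screening run, cut at about 7.5% in these data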;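 note: red hydrolysis product quenches plate fluorescence so inhibitors raise well fluorescence; 0% = enzyme with DMSO and 100% = DMSO without enzyme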
aSyn UTR inh – MLPCN primary screen, SNCA 5' untranslated region; alpha-synuclein 5'UTR reporter, inhibitor activity; inhibition, % (tested at 7.5 µM); 300,000 compounds, 0.82% hits; AID 1813; in the data active = inhibition above about 60%;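 note: H4 neuroglioblastoma cells stably carrying SNCA 5'UTR luciferase fusion; 0% = DMSO wells and 100% = positive control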
Jurkat NFkB inh – inhibitors of the PMA/ionomycin-induced NF-kB reporter in Jurkat cells | PMA/ionomycin-induced NF-kB luciferase reporter, luminescence | inhibition, % at 4 µM | 330,000 compounds, 0.53% hits; in the data active = inhibition above about 50%
IMP-1 inhibitor – blocks Pseudomonas aeruginosa IMP-1 metallo-beta-lactamase; purified IMP-1, nitrocefin hydrolysis, epi-absorbance fluorescence; inhibition, % at 5.6 µM; 290,000 compounds, 0.45% hits;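 active = inhibition above the mean plus 3 SD of all compounds in the same screening run, cut at about 4.5% in these data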;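 note: 0% = IMP-1 with DMSO and 100% = DMSO wells lacking enzyme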
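System: Purified IMP-1 | Read-out basis: Percent enzyme inhibition | Controls: IMP-1 with DMSO as 0%, enzyme-free DMSO as 100% | Replicates: One well per compound | Doses: 5.6 µM nominal single concentration | Detection: Epi-absorbance fluorescence, 480 nm excitation, 530 nm emission | Incubation: 25 °C, 15 min preincubation, 25 min reaction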
Mdm2 MdmX PPI – inhibitors of human Mdm2/MdmX interaction; O15151+Q00987; SaOS-2 split-luciferase Mdm2/MdmX complementation, luminescence; inhibition, % at 8 µM; 330,000 compounds, 3% hits;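 active = inhibition of at least 50% at 8 µM in the primary screen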
Target sequence (O15151 whole entry, looked up): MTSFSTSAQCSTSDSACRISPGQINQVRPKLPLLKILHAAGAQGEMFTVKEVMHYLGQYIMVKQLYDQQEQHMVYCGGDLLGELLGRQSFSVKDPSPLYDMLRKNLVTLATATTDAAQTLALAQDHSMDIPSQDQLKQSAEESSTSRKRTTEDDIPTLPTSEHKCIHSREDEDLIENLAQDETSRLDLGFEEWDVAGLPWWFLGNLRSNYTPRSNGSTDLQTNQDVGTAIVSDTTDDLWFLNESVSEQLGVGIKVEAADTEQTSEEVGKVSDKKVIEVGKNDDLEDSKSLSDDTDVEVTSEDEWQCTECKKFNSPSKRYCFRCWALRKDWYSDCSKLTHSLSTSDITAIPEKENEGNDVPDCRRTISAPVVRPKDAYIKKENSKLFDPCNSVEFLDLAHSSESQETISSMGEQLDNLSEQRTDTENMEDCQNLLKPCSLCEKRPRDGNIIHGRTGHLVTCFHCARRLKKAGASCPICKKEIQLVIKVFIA
Target sequence (Q00987 whole entry, looked up): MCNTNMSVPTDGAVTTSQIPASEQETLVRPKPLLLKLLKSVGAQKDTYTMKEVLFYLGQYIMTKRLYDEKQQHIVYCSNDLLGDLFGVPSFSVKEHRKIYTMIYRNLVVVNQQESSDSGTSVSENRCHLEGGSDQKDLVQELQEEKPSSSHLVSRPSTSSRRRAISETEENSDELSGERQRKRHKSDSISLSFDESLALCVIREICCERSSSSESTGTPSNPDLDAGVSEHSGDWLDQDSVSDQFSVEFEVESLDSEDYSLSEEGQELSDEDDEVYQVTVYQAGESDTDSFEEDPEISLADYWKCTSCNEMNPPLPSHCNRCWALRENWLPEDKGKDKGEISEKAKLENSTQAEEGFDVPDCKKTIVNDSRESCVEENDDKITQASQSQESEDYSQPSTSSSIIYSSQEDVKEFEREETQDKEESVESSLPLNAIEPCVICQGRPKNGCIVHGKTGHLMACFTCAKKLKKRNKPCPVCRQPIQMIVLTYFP
697 NFkB inh – lowers PMA/ionomycin-induced NF-kB signal in 697 B cells | 697 B-cell NF-kB luciferase reporter, 16 h | inhibition, % at 4 µM | 330,000 compounds, 0.33% hits | AID 435022; in the data active = inhibition above about 35%
Mdm2-MdmX conf – confirmation of human Mdm2/MdmX interaction inhibitors; shares compounds with Mdm2 MdmX PPI; Mdm2-MdmX binding, luminescent assay; inhibition, % at 8 µM; 10,000 compounds, 55% hits; AID 489028; in the data active = inhibition above about 40%
FLuc counter – inhibits full-length luciferase, flagging false Mdm2/MdmX hits | 6,200 compounds, 77% hits | SaOS-2 full-length luciferase counterscreen, luminescence | shares compounds with Mdm2 MdmX PPI | inhibition, % at 8 µM;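 active = mean inhibition at 8 µM reaching about 37%, which flags the compound as non-specific, limit read from the data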;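 note: p53-null SaOS-2 cells with luciferase driven by a doxycycline-inducible promoter; compound on cells about two nights before reading with doxycycline added after day one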
Starred values were filed as active, the others as inactive; / = not tested or not shown.

SMILES | VIM-2 inh | aSyn UTR inh | Jurkat NFkB inh | IMP-1 inhibitor | Mdm2 MdmX PPI | 697 NFkB inh | Mdm2-MdmX conf | others
COc1ccc(C(=O)NC(=S)NNC(=O)[C@H]2C[C@@H]2c2ccccc2)cc1OC | -0.7 | 30.8 | 0.1 | -3.2 | 62.4* | 18.4 | 19.9
CC(Cc1ccccc1)C(=O)Nc1ccc(Br)cc1 (configuration not stated) | -1.6 | -81.2 | -16.7 | -3.7 | -11.4 | 11.0 | /
Cc1cc(N/N=C/c2cccc([N+](=O)[O-])c2)nc(-n2nc(C)cc2C)n1 | -3.9 | -21.3 | -0.3 | -3.8 | 15.2 | 10.7 | /
CN(C)CCCN(C(=O)c1ccc2ccccc2c1)c1nc2cc3c(cc2s1)OCO3 | -0.9 | -12.4 | 2.3 | -1.8 | 76.6* | 1.9 | 45.9* | FLuc counter=60.9*
O=C(Nc1nc2ccccc2s1)Nc1ccc([N+](=O)[O-])cc1Cl | -1.0 | -99.1 | -10.1 | -1.0 | 42.1 | -13.0 | /
COc1cc(C(=O)NCC(=O)N/N=C/c2ccccn2)cc(OC)c1OC | -1.5 | -10.5 | 7.3 | -0.6 | -20.5 | 13.2 | /
CCN1C(=O)c2cccc3c(NC(=O)c4ccc(OC)c(OC)c4)ccc1c23 | -2.4 | -4.8 | -12.8 | 0.0 | 53.9* | 31.9 | 24.0
COc1cccc(CN(C(=O)c2cc3ccccc3oc2=O)C2CCS(=O)(=O)C2)c1 (configuration not stated) | -2.2 | -48.9 | 5.6 | -2.5 | -8.2 | -8.8 | /
O=[N+]([O-])c1cc(F)c2cccnc2c1O | 0.5 | 13.6 | -4.1 | -2.2 | 39.9 | -3.5 | /
CCOC(=O)C1=C(COC(=O)Cc2ccc(Br)cc2)NC(=O)NC1C (configuration not stated) | 1.9 | -2.0 | -21.1 | -0.5 | 5.7 | -37.7 | /
COC(=O)c1c(NC(=O)CN2CCC3(O)CCCCC3C2c2ccc(F)cc2)sc(C)c1C (configuration not stated) | -2.8 | 16.8 | 13.7 | -2.3 | 53.3* | -14.9 | 26.8
COc1cc(C(CCN2CCCC2)c2c(OC)cc(OC)c3c(C)cc(=O)oc23)cc(OC)c1OC (configuration not stated) | / | 6.0 | -1.9 | / | 14.7 | 17.5 | /
Cc1c(CCOC(=O)CC23CC4CC(CC(C4)C2)C3)sc[n+]1CC(=O)c1ccc(Br)cc1 | -3.0 | 12.0 | -4.3 | -3.5 | 51.1* | -4.4 | -2.0
Cc1ccc2c(c1)Oc1ccc(NC(=O)CCCl)cc1C(=O)N2 | -1.5 | 33.0 | 3.2 | -1.2 | 66.6* | -5.4 | 68.0* | FLuc counter=101.5*
COc1cccc(/C=N/NC(=O)c2[nH]c(C)c(C(=O)N/N=C/c3cccc(OC)c3O)c2C)c1O | -2.9 | 49.3 | 24.8 | -1.6 | 62.0* | -29.1 | 42.5* | FLuc counter=70.0*
Cc1cc(NC(=O)CSc2nc3cc(Cl)ccc3o2)no1 | -1.7 | -35.7 | -6.4 | -3.2 | 35.0 | -1.7 | /
CC1c2cc3c(cc2CCN1C(=O)c1cccc(Cl)c1)OCCCO3 (configuration not stated) | -1.4 | -64.6 | 23.6 | 0.0 | 56.7* | -28.1 | 44.2* | FLuc counter=62.0*
COc1ccc(-n2ncc3c(NCc4cccnc4)ncnc32)cc1 | 0.4 | -148.8 | -62.4 | -0.5 | -92.2 | -121.5 | /
Cc1ccc(NC(=S)Nc2ccc(OC(F)F)c(Cl)c2)cc1F | -1.5 | -105.1 | 4.9 | -0.2 | 23.1 | 4.3 | /
Cc1[nH]c2ccccc2c1C(c1ccccn1)N1CCC(C)CC1 (configuration not stated) | -1.8 | 19.3 | -13.1 | -2.2 | 50.7* | -39.4 | -0.2
Cc1cc(C)cc(OCC(=O)Nc2cccc(-c3nnc(-c4ccco4)o3)c2)c1 | -2.8 | -53.1 | -4.1 | -4.7 | 83.0* | -47.5 | 40.4* | FLuc counter=98.9*
O=C(c1ccco1)N1CCN(Cc2nc3ccccc3[nH]2)CC1 | / | / | -2.0 | / | 13.2 | -1.2 | /
Oc1ccc(/C(Cc2ccc3ccccc3n2)=N\Nc2ccccc2)c(O)c1 | -1.6 | -89.7 | -3.6 | 2.8 | -16.4 | 0.9 | /
CCCc1nc(SCC(=O)N2CCC(Cc3ccccc3)CC2)c2c(=O)n(C)c(=O)n(C)c2n1 | -2.8 | 25.0 | -2.4 | -4.2 | 60.4* | 11.2 | 41.8* | FLuc counter=79.0*
O=C(NNC(=O)C1CCN(S(=O)(=O)c2ccc(Cl)cc2)CC1)c1ccccc1O | / | 11.6 | -2.6 | / | 55.7* | 3.9 | 59.1* | FLuc counter=45.8*
SMILES | VIM-2 inh | aSyn UTR inh | Jurkat NFkB inh | IMP-1 inhibitor | Mdm2 MdmX PPI | 697 NFkB inh | Mdm2-MdmX conf | others
N#CCCN(C(=O)COC(=O)CCc1c[nH]c2ccccc12)c1ccccc1 | / | -11.7 | 18.5 | / | -2.8 | 14.5 | /
CCCC(=O)NC(c1ccco1)c1c(O)ccc2ccccc12 (configuration not stated) | -0.8 | -34.8 | 12.4 | -1.1 | 0.6 | 7.9 | /
COc1ccc(Cn2c(=S)[nH]c3cc(C(=O)NCc4cccnc4)ccc3c2=O)cc1 | -1.3 | 22.9 | -8.0 | -0.7 | 74.3* | -20.3 | -8.0
CCC1=Nc2cc(C(=O)NCC3CCCO3)ccc2Sc2ccc(Cl)cc21 (configuration not stated) | -3.3 | -73.7 | 36.7 | -4.1 | 64.7* | -18.0 | 55.0* | FLuc counter=44.8*
Fc1ccccc1N1CCN(c2ncnc3[nH]ncc23)CC1 | -2.5 | 24.4 | -5.8 | -2.6 | 62.9* | -26.4 | 25.3
O=C(CCN1C(=O)/C(=C/c2cccs2)SC1=S)Nc1ccccn1 | 0.1 | -11.5 | -9.1 | -0.1 | 6.6 | 6.3 | /
Cc1cc(C)c2cccc(N)c2n1 | -4.3 | 0.7 | 2.7 | -4.7 | -12.7 | -44.4 | /
O=C(CCl)NC1CCCc2ccccc21 (configuration not stated) | -0.6 | -6.1 | 10.0 | -2.8 | 58.1* | 8.8 | 20.4
CC12CCC(=O)N1C(C(=O)Nc1nc3ccc(Cl)cc3s1)CS2 (configuration not stated) | / | -50.2 | 0.7 | / | 14.7 | -4.2 | /
COc1ccc(Cn2c(SCc3ccccc3C)nc3cc(OC)c(OC)cc3c2=N)cc1 | -1.4 | 92.9* | 18.7 | -1.4 | 96.9* | -32.6 | 52.4* | FLuc counter=48.4*
COc1ccc(OC)c(NC(=O)COC(=O)CN2C(=O)NC3(CCCC3)C2=O)c1 | / | / | 4.1 | / | -11.6 | 10.2 | /
Cc1cc(C)c2nc(NNC(=O)c3ccc(S(=O)(=O)N4CCCC(C)C4)cc3)sc2c1 (configuration not stated) | -5.7 | 72.9* | 2.3 | -2.8 | 82.6* | -24.7 | 86.2* | FLuc counter=45.3*
CCN(CC)CCNC(=O)c1cc2c(-c3ccc(Cl)cc3)nn(C)c2s1 | 2.2 | -43.5 | -8.7 | -2.5 | 38.9 | -13.5 | /

Bioassay records (PubChem BioAssay)
